Assay outcomes from PubChem BioAssay.
Sampled rows, rich in hits. Any-hit rate of the full collection: about 5.8%.
KDM4C inh = KDM4C (human) demethylase inhibition; GST-KDM4C 2-372, H3K9me3 peptide, LANCE TR-FRET; hit rate 0.15% among 96,000; AID 720574; inhibition, % at 12.5 µM;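 active = mean replicate inhibition above about 25%, with at least 55% of replicates also reaching it, limit read from the data, passing the limit was not always enough; inconclusive = only one of those two conditions met; inactive = neither condition met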
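Material: N-terminal GST-fused human GASC-1 (KDM4C) fragment, residues 2-372. Input: 10 nM enzyme. Incubation: enzyme reaction 30 min, then detection 60 min, both room temperature. Doses: one test concentration per compound. Read-out basis: inhibition from TR-FRET ratio decrease. Detection: LANCE TR-FRET, excitation 340 nm, emissions 618 and 671 nm.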
IDH1 mut inh = IDH1 R132H (human) inhibition | IDH1 R132H reductase, diaphorase/resazurin fluorescence, 60 min | inhibition, % at 10 µM | hit rate 0.18% among 70,000; in the data active = inhibition above about 34%; inconclusive = no clear call, values can overlap the other calls; inactive = below about 11%
Target sequence (O75874 whole entry R132H): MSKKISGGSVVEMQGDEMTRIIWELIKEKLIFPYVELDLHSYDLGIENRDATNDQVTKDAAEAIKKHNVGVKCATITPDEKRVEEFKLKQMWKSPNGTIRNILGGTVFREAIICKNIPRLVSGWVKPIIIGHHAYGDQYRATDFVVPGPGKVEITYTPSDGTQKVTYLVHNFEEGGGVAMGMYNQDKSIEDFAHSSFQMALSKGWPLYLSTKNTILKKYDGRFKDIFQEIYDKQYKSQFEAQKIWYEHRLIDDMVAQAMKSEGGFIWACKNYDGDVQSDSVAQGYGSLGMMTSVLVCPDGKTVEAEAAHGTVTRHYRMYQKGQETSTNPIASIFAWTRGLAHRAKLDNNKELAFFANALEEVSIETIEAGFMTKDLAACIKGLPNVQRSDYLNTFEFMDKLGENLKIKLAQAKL
Pf Dd2 growth = inhibitors of Plasmodium falciparum Dd2 growth; P. falciparum Dd2 growth, SYBR Green, 72 h; hits give low values; activity change, % at 10 µM; hit rate 2.3% among 94,000; AID 1159554; in the data active = activity change below about -80%; inconclusive = no clear call, values can overlap the other calls
T cruzi growth-1 = T. cruzi proliferation inhibition; T. cruzi beta-gal in NIH3T3, GalScreen luminescence, 90 h; inhibition, % at 8.34 µM; hit rate 5.9% among 77,000; AID 624255;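 active = mean inhibition above about 93%, with at least 55% of replicates each passing it, limit read from the data, passing the limit was not always enough; inconclusive = only one of those two conditions holds; inactive = neither condition holds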
T cruzi growth-2 = Trypanosoma cruzi proliferation inhibition. inhibition, % at 8.35 µM. shares compounds with T cruzi growth-1. T. cruzi beta-gal in NIH3T3, GalScreen luminescence, 90 h. hit rate 72% among 5,600. AID 651739;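 active = mean replicate inhibition above about 95% and at least 55% of replicates individually reaching it, limit read from the data; inconclusive = only one of the two criteria is met; inactive = neither criterion is met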
T cruzi growth-3 = Trypanosoma cruzi proliferation inhibition; shares compounds with T cruzi growth-1; T. cruzi beta-gal in NIH3T3, GalScreen luminescence, 90 h; inhibition, % at 2.09 µM; hit rate 21% among 5,600; AID 651740;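 active = mean inhibition above about 95%, with at least 55% of replicates also reaching it, limit read from the data; inconclusive = meets just one of the two conditions; inactive = meets neither condition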
3T3 cytotox = kills mouse NIH/3T3 fibroblasts; shares compounds with T cruzi growth-1; NIH/3T3 viability, CellTiter-Glo ATP luminescence, 90 h; cytotoxicity (signal decrease), % at 8.35 µM; hit rate 14% among 5,600;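 active = mean signal decrease across replicates above about 35% based on untreated-well scatter, with enough replicates individually passing, limit read from the data; inconclusive = no rule stated though some were filed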
3T3 cytotox 2 = cytotoxicity in mouse NIH/3T3 fibroblasts | shares compounds with T cruzi growth-1 | NIH/3T3 viability, CellTiter-Glo ATP luminescence, 90 h | inhibition, % at 24.9 µM | hit rate 56% among 5,600 | AID 651744;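 active = mean loss of cell viability signal at or above a set limit, and enough replicates individually reaching it; inconclusive = meets only the mean limit or only the replicate share; inactive = meets neither condition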
Hits are given with their value; - = inactive; ? = inconclusive; . = no result given.

SMILES	KDM4C inh	IDH1 mut inh	Pf Dd2 growth	T cruzi growth-1	T cruzi growth-2	T cruzi growth-3	3T3 cytotox	3T3 cytotox 2
CN(C)CCCNC(=O)C[C@H]1CC[C@H]2[C@@H](COC[C@@H](O)CN2CC2CC2)O1	-	.	-	-	.	.	.	.
CCCN(C)C[C@@H]1Oc2cc(C#CCC(C)C)ccc2S(=O)(=O)N([C@@H](C)CO)C[C@@H]1C	-	-	-	107.6	110.4	109.9	-	103.5
CN(C)C(=O)C[C@H]1CC[C@@H](NS(=O)(=O)c2ccccc2)[C@@H](CO)O1	-	-	-	-	.	.	.	.
Cc1ccc(-c2noc(CN(C(=O)c3cccc([N+](=O)[O-])c3)C(C)C)n2)cc1	.	-	.	.	.	.	.	.
CCS(=O)(=O)Nc1ccc2c(c1)C(=O)N(C)C[C@@H](OC)[C@H](C)CN(Cc1ccccn1)[C@@H](C)CO2	-	-	-	98.8	-	-	-	-
C[C@H](CO)N1C[C@H](C)[C@H](CN(C)CC2CC2)Oc2cc(-c3ccccc3)ccc2S1(=O)=O	-	-	-	-	.	.	.	.
Cc1cccc(-c2ccc([C@H]3[C@@H](CO)N4CCCCN(C(=O)c5ccncc5)C[C@H]34)cc2)c1	-	.	-	?	105	-	-	24
C[C@H]1CN([C@@H](C)CO)S(=O)(=O)c2ccc(C#Cc3ccccc3F)cc2O[C@@H]1CN(C)C(=O)Cc1ccncc1	-	-	-	.	.	.	.	.
O=C(c1cccc(F)c1)N1CC[C@H]2[C@H](CO)Nc3ccc(-c4ccc(F)cc4)cc3[C@H]21	-	.	-	-	.	.	.	.
C/C=C/c1ccc([C@@H]2[C@@H](CO)N(c3ncc(CC)s3)[C@H]2C#N)cc1	-	.	-	99.0	-	-	-	-
O=S(=O)(c1ccccc1)N1CCCCN2[C@H](CO)[C@H](c3ccc(-c4ccccc4)cc3)[C@@H]2C1	-	.	-	104	100	-	-	49
C[C@@H]1CN([C@@H](C)CO)C(=O)c2cc(C#CCc3ccccc3)cnc2O[C@H]1CN(C)C(=O)C1CCCCC1	-	.	-82	114	105	-	-	106
C[C@@H]1CN([C@H](C)CO)C(=O)c2cc(C3=CCCC3)cnc2O[C@H]1CN(C)C(=O)Nc1ccc(C(F)(F)F)cc1	-	.	-	102	98	-	-	59
CCCN1C[C@@H](C)[C@H](OC)CN(C)C(=O)c2cc(NC(=O)Nc3cccc(OC)c3)ccc2OC[C@H]1C	.	-	.	101.9	109.7	-	-	54.2
Cc1ccccc1S(=O)(=O)NCC[C@H]1CC[C@@H](NS(=O)(=O)c2ccccc2C)[C@H](CO)O1	-	-	-	-	.	.	.	.
CO[C@H](CN(C)Cc1cc(F)ccc1F)[C@@H](C)CN([C@H](C)CO)S(=O)(=O)c1ccc(Cl)cc1	-	-	-	-	.	.	.	.
Cc1ccc(S(=O)(=O)N(C)C[C@H]2OCCCC[C@@H](C)Oc3ccc(NC(=O)Nc4ccc(C(F)(F)F)cc4)cc3C(=O)N([C@@H](C)CO)C[C@H]2C)cc1	-	.	-	.	.	.	.	.
COCC#Cc1ccc([C@H]2[C@@H](CO)N3CCCCN(Cc4cncnc4)C[C@H]23)cc1	-	.	-	109	112	-	-	-
O=C(C[C@H]1C[C@H]2c3cc(NC(=O)NC4CCCC4)ccc3O[C@H]2[C@@H](CO)O1)NCc1ccc(Cl)cc1	-	-	-	105	-	-	-	-
C[C@H]1CCCCO[C@H](CN(C)Cc2ccc(C(F)(F)F)cc2)[C@@H](C)CN([C@@H](C)CO)C(=O)c2cc(NC(=O)Nc3cccc4ccccc34)ccc2O1	-	.	-	?	97	109	-	-
C[C@H](CO)N1C[C@H](C)[C@H](CN(C)C(=O)Cc2ccncc2)Oc2cc(C3=CCCC3)ccc2S1(=O)=O	-	.	-	-	.	.	.	.
CC(C)(O)C#Cc1ccc([C@@H]2[C@@H](CO)N3CCCCN(C(=O)c4cccc(F)c4)C[C@@H]23)cc1	-	.	-	113.3	-	-	-	-
C[C@H]1CN([C@@H](C)CO)C(=O)c2cccc(NC(=O)Nc3ccc(F)cc3)c2O[C@@H]1CN(C)Cc1ccc(-c2ccccc2)cc1	-	-	-	-	.	.	.	.
CC=Cc1ccc2n(c1=O)C[C@H]1[C@H](CO)[C@@H](C(=O)NCC)N(Cc3nccs3)[C@@H]21 (mixture of isomers)	-	.	-	-	.	.	.	.
CCNC(=O)C[C@H]1CC[C@@H]2[C@H](COc3ccc(NC(=O)c4cc(C)on4)cc3C(=O)N2C)O1	-	.	-	-	.	.	.	.
SMILES	KDM4C inh	IDH1 mut inh	Pf Dd2 growth	T cruzi growth-1	T cruzi growth-2	T cruzi growth-3	3T3 cytotox	3T3 cytotox 2
C[C@@H]1CCCCO[C@@H](CN(C)C(=O)Nc2cccc3ccccc23)[C@@H](C)CN([C@H](C)CO)C(=O)c2cc(NS(=O)(=O)c3ccc(F)cc3)ccc2O1	-	-	-	-	.	.	.	.
CC(C)(C)NS(=O)(=O)c1ccc(NC(=O)CSc2nc3ccccc3[nH]2)cc1	.	-	.	.	.	.	.	.
O=C(C[C@@H]1CC[C@@H]2[C@H](COC[C@H](O)CN2Cc2ccc3c(c2)OCO3)O1)Nc1ccc(-c2ccccc2)cc1	-	.	-	115	99	99	-	30
COc1ccc(NC(=O)Nc2ccc3c(c2)C(=O)N([C@@H](C)CO)C[C@H](C)[C@H](CN(C)C(=O)NC2CCCCC2)OCCCC[C@H](C)O3)cc1	-	.	-	?	109.6	-	-	-
C[C@@H]1CN([C@@H](C)CO)S(=O)(=O)c2ccc(C3=CCCC3)cc2O[C@H]1CN(C)C(=O)c1ccncc1	-	-	-	-	.	.	.	.
C[C@H]1CN([C@@H](C)CO)S(=O)(=O)c2ccc(C#CC3CC3)cc2O[C@H]1CN(C)Cc1ccccc1F	-	-	-	106	106	-	-	107
O=C(CN1CCOCC1)N1CCCCN2[C@H](CO)[C@H](c3ccc(-c4ccccc4)cc3)[C@H]2C1	-	.	-	-	.	.	.	.
O=C(Nc1ccc(Cl)cc1)N[C@@H]1CC[C@H](CCn2cc(-c3ccccc3F)nn2)O[C@H]1CO	-	-	-	-	.	.	.	.
C[C@H](CO)N1C[C@H](C)[C@@H](CN(C)S(=O)(=O)c2cccs2)OCCCC[C@H](C)Oc2ccc(NS(=O)(=O)c3ccc(Cl)cc3)cc2C1=O	-	-	-	-	.	.	.	.
CNC[C@@H]1Oc2ncc(C#CCC3CCCC3)cc2C(=O)N([C@H](C)CO)C[C@@H]1C	-	-	-	-	.	.	.	.
O=C(Nc1cccc(Cl)c1)N[C@@H]1CC[C@@H](CCn2cc(Cc3ccccc3)nn2)O[C@@H]1CO	-	-	-	?	98	-	-	33
